Consider 21 molecules from ChEMBL document CHEMBL1134541, “Potent and selective carboxylic acid-based inhibitors of matrix metalloproteinases” (J Med Chem, 2001).

One data set concerns the target T1, Matrilysin (Homo sapiens, UniProt P09237).
T1 sequence (P09237 whole entry): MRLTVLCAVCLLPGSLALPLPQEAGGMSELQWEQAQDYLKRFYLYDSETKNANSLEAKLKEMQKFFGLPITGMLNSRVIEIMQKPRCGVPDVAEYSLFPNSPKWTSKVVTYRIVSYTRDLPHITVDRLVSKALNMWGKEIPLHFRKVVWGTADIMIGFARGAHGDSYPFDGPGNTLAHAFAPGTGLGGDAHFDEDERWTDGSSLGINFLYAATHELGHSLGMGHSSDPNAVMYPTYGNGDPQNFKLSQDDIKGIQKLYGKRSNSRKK
Description: Inhibitory activity against matrix metalloprotease-7. The method, boiled down:
(§1)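 Inhibition of each enzyme (MMP-1 collagenase-1, MMP-2 gelatinase A, MMP-3 stromelysin, MMP-7 matrilysin, MMP-8 collagenase-2, MMP-9 gelatinase B) was measured at pH 7.4 and reported as binding values. Compounds were tested as racemic mixtures. Standard deviations were under 30% of the mean values.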

Data set [1] has as its target Matrix metalloproteinase-9 (Homo sapiens, UniProt P14780). Kind of data set: In vitro inhibition of human matrix metalloprotease-9. The gist of the method: as §1
Data set [2] concerns the target 72 kDa type IV collagenase (Homo sapiens, UniProt P08253). Description: In vitro inhibitory activity against matrix metalloprotease-2.
A further data set has as its target Neutrophil collagenase (Homo sapiens, UniProt P22894). Description: Inhibitory activity against matrix metalloprotease-8.
The target in data set [3] is T2, Stromelysin-1 (Homo sapiens, UniProt P08254). Description: (§2) In vitro inhibitory activity against matrix metalloprotease-3.
The target in data set [4] is T3, Interstitial collagenase (Homo sapiens, UniProt P03956).
T3 sequence (P03956 whole entry): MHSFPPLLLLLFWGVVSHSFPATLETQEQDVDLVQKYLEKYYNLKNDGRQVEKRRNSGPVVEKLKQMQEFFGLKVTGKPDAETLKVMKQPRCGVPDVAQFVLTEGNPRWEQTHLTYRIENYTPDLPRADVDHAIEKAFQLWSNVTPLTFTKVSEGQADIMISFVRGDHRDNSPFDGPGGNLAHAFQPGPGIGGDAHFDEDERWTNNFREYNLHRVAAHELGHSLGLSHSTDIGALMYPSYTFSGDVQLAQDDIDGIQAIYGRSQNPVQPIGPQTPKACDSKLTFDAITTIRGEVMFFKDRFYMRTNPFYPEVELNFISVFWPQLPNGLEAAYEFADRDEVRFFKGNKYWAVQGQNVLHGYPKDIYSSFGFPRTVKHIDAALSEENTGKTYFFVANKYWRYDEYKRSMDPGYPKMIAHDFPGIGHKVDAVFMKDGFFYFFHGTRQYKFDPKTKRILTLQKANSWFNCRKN
Description: (§3) In vitro inhibitory activity against matrix metalloprotease-1.

Another data set concerns the target Collagenase 3 (Homo sapiens, UniProt P45452). Kind of data set: In vitro inhibitory activity against matrix metalloprotease-13.
Data set [5] deals with T3, Interstitial collagenase. The data set is described as §3. The method, boiled down: as §1
The source holds these as a separate data set.

For data set [6], the target named is T2, Stromelysin-1. The description is as §2. The method, boiled down: as §1
This is another data set of the same source.

Converted amounts (≈) assume the structure as drawn. Some results are limits rather than exact numbers.

Chain of Matrix metalloproteinase-9 (P14780 whole entry): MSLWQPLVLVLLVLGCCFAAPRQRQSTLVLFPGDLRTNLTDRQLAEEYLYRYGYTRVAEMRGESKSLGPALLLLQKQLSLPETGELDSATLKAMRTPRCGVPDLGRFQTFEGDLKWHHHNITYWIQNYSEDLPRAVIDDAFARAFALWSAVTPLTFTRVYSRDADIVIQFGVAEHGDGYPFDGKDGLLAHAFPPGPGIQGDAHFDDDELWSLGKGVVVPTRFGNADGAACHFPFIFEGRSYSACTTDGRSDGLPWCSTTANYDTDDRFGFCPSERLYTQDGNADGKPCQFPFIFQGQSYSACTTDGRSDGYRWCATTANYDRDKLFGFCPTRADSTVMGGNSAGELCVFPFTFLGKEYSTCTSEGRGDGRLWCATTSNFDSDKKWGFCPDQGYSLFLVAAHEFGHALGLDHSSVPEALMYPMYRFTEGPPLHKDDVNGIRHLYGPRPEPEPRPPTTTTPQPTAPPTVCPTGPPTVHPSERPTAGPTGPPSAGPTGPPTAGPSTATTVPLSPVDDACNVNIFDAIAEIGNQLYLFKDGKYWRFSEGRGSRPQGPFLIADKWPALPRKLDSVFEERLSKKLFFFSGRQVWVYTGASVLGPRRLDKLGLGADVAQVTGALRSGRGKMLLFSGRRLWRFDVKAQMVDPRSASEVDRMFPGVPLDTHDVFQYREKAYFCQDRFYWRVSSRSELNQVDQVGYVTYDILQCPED
T2 sequence (P08254 whole entry): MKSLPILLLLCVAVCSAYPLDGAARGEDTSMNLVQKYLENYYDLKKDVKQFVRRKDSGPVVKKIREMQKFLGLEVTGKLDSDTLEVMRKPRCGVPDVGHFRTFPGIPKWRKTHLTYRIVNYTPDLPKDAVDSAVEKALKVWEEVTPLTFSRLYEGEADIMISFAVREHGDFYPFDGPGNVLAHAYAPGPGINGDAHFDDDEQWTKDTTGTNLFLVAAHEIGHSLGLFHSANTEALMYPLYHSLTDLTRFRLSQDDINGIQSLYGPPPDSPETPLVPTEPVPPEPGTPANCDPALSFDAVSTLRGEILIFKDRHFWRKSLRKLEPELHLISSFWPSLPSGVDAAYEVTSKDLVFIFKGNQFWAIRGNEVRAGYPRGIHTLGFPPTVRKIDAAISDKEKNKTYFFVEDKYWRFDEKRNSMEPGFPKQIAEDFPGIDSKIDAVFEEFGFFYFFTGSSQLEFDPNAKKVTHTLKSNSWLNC
Chain of Neutrophil collagenase (P22894 whole entry): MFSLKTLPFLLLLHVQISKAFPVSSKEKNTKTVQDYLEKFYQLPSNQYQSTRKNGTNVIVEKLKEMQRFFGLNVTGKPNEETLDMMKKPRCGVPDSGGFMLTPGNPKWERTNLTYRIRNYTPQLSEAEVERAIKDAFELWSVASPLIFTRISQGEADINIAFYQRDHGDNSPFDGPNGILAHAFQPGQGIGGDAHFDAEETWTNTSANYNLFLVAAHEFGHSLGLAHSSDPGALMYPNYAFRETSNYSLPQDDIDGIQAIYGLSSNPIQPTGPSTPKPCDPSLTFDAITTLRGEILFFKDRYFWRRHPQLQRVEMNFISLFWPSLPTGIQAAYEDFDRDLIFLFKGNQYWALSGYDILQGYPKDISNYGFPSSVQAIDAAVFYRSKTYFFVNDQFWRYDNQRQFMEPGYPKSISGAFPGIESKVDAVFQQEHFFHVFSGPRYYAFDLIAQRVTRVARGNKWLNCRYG
Chain of 72 kDa type IV collagenase (P08253 whole entry): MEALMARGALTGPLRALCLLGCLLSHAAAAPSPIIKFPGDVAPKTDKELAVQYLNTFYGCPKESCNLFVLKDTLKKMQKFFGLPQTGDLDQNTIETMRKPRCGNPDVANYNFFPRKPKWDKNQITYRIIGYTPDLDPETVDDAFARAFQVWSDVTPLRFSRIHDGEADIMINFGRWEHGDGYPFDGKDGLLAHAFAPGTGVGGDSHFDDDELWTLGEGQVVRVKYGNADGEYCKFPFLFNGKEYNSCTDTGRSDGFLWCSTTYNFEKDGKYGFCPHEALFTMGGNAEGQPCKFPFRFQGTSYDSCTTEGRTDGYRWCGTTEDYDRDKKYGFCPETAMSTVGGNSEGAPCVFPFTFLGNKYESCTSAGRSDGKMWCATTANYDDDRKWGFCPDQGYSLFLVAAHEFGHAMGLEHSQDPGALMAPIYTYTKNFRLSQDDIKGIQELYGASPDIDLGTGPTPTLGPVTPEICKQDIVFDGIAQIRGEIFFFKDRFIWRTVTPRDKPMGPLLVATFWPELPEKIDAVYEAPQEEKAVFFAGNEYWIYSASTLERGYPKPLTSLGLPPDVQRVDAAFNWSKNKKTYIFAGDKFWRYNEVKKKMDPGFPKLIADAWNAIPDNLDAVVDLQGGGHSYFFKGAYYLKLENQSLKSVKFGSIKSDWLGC

`COc1ccc(-c2ccc(S(=O)(=O)NC(CC#Cc3ccccc3)C(=O)O)cc2)cc1` (centres undefined): the IC50 at Matrilysin was greater than 10000 nM; in data set [1], 553 nM; in [2], 12.5 nM; against Neutrophil collagenase it was 9.4 nM.

As for `COc1ccc(-c2ccc(S(=O)(=O)N[C@@H](C(=O)O)C3CCN(C(=O)OC(C)(C)C)CC3)cc2)cc1`, the IC50 turned out to be 3660 nM on Matrilysin, 6.6 nM in data set [1], 33.7 nM against Stromelysin-1 [3] and 1370 nM at Interstitial collagenase [4].

As to `COCCOC(=O)N1CCC(C(NS(=O)(=O)c2ccc(-c3ccc(SC)cc3)cc2)C(=O)O)CC1` (centres undefined), the IC50 was 1020 nM against Matrilysin; 7.3 nM in [1]; 0.4 nM in [2]; 1 nM at Collagenase 3; 1.8 nM against Neutrophil collagenase; 40.6 nM at Stromelysin-1 [3]. This molecule gave an IC50 against Interstitial collagenase [4] of 1080 nM. Besides, the concentration in solution in “physchem” (solubility) was 3500 µg/mL (≈ 6.7 mM).

With `COC(=O)N1CCC(C(NS(=O)(=O)c2ccc(-c3ccc(OC)cc3)cc2)C(=O)O)CC1` (centres undefined), the IC50 against Matrilysin was 5650 nM; in data set [1], 177 nM; in data set [2], 2.8 nM; against Stromelysin-1 [3] it was 657 nM; against Interstitial collagenase [4] it was 5210 nM.

As to `COCCOC(=O)N1CCC(C(C(=O)O)N(C)S(=O)(=O)c2ccc(-c3ccc(OC)cc3)cc2)CC1` (centres undefined), the IC50 on Matrilysin was 3950 nM; in data set [1] it was 13.9 nM; in [2], 0.9 nM; at Stromelysin-1 [3] it was 69.6 nM; at Interstitial collagenase [4], 1850 nM.

On to `COCCOC(=O)N1CCC(C(NS(=O)(=O)c2ccc(-c3ccccc3)cc2)C(=O)O)CC1` (centres undefined), for which the IC50 was greater than 10000 nM at Matrilysin; 415 nM in [1]; 24.2 nM in [2]; 55.3 nM against Collagenase 3; 44.8 nM at Neutrophil collagenase; 418 nM on Stromelysin-1 [3]. On Interstitial collagenase [4], this molecule returned an IC50 of 6050 nM.

For `COCCOC(=O)N1CCC(C(C(=O)O)N(CCOC)S(=O)(=O)c2ccc(-c3ccc(OC)cc3)cc2)CC1` (centres undefined), the IC50 worked out at 2650 nM against Matrilysin; 9.1 nM in data set [1]; 0.6 nM in data set [2]; 1 nM against Collagenase 3; 2.4 nM against Neutrophil collagenase; 45.5 nM against Stromelysin-1 [3]. This molecule also came in with an IC50 on Interstitial collagenase [4] of 1220 nM. The molecule further gave a solubility in the data set “physchem” of 11100 µg/mL (≈ 19.6 mM).

`COc1ccc(-c2ccc(S(=O)(=O)N[C@H](C(=O)O)C3CCN(C(=O)OC(C)(C)C)CC3)cc2)cc1`: the IC50 against Matrilysin came to 8510 nM; in data set [1], 71.5 nM; against Stromelysin-1 [3] it was 345 nM; against Interstitial collagenase [4] it was 3490 nM.

On to `COc1ccc(-c2ccc(S(=O)(=O)N[C@H](C(=O)O)C(C)C)cc2)cc1`, for which the IC50 on Matrilysin was greater than 10000 nM; in data set [1], 747 nM; against Interstitial collagenase [5], 8710 nM; in data set [2] it was 6.6 nM; on Collagenase 3 it was 24.2 nM; against Neutrophil collagenase, 10.6 nM. Also, the IC50 on Stromelysin-1 [3] came out at 1890 nM.

Consider `COc1ccc(-c2ccc(S(=O)(=O)NC(C(=O)O)C3CCN(C(=O)CC(C)C)CC3)cc2)cc1` (centres undefined), for which the IC50 on Matrilysin is 4370 nM; in [1] it was 137 nM; in [2], 3.2 nM; against Stromelysin-1 [3] it was 739 nM; against Interstitial collagenase [4], 4900 nM.

`COc1ccc(-c2ccc(S(=O)(=O)NC(C(=O)O)C3CCNCC3)cc2)cc1` (centres undefined): the IC50 at Stromelysin-1 [6] was found to be 4840 nM; on Matrilysin, 4240 nM; in data set [1], 1760 nM; in data set [2] it was 53 nM; against Collagenase 3, 264 nM; on Neutrophil collagenase, 30.2 nM. This molecule returned an IC50 against Interstitial collagenase [4] of 3890 nM.

Turning to `COCCOC(=O)N1CCC(C(NS(=O)(=O)c2ccc(Oc3ccccc3)cc2)C(=O)O)CC1` (centres undefined), the IC50 on Matrilysin was greater than 10000 nM; in data set [1], 597 nM; in data set [2], 58.1 nM; at Collagenase 3, 140 nM; at Neutrophil collagenase it was 25.8 nM; against Stromelysin-1 [3] it was 399 nM. Besides, the IC50 on Interstitial collagenase [4] was greater than 10000 nM.

Regarding `COc1ccc(-c2ccc(S(=O)(=O)NC(C(=O)O)C3CCN(C(=O)OC(C)(C)C)CC3)cc2)cc1` (centres undefined), the IC50 is 2590 nM against Matrilysin, 5.4 nM in data set [1], 56.4 nM against Stromelysin-1 [3] and 1420 nM at Interstitial collagenase [4].

With `COc1ccc(-c2ccc(S(=O)(=O)NC(C(=O)O)C3CCN(C(=O)N4CCOCC4)CC3)cc2)cc1` (centres undefined), the IC50 came out at 8570 nM on Matrilysin; 50.8 nM in data set [1]; 1.1 nM in [2]; 221 nM at Stromelysin-1 [3]; 1760 nM against Interstitial collagenase [4].

In the case of `COc1ccc(-c2ccc(S(=O)(=O)NC(C(=O)O)C3CCN(C(=O)OC(C)C)CC3)cc2)cc1` (centres undefined), the IC50 at Matrilysin is 1740 nM; in data set [1], 11.7 nM; in [2], less than 0.4 nM; at Collagenase 3, 1 nM; on Neutrophil collagenase it was 1.5 nM; at Stromelysin-1 [3] it was 41.8 nM. Moreover, it took 1400 nM to reach half-maximal inhibition on Interstitial collagenase [4] (IC50). Moreover, the concentration in solution in the data set “physchem” (solubility) came to 130 µg/mL (≈ 0.265 mM).

As to `O=C(CC(CSc1ccccc1)C(=O)O)c1ccc(-c2ccc(Cl)cc2)cc1` (centres undefined), the IC50 is greater than 10000 nM against Matrilysin; 3110 nM in data set [1]; 91.3 nM in data set [2]; 1570 nM at Collagenase 3; 303 nM against Neutrophil collagenase; greater than 10000 nM at Interstitial collagenase [4].

Regarding `CCOC(=O)N1CCC(C(NS(=O)(=O)c2ccc(-c3ccc(OC)cc3)cc2)C(=O)O)CC1` (centres undefined), the IC50 stood at 9870 nM against Matrilysin; 94.9 nM in data set [1]; 1 nM in data set [2]; 162 nM on Stromelysin-1 [3]; 2760 nM on Interstitial collagenase [4].

Consider `CCCCOc1ccc(S(=O)(=O)NC(C(=O)O)C2CCN(C(=O)OCCOC)CC2)cc1` (centres undefined), for which the 50% inhibitory concentration (IC50) on Matrilysin is greater than 10000 nM; in [1], 2990 nM; in data set [2], 549 nM; on Collagenase 3 it was 791 nM; at Neutrophil collagenase, 294 nM; against Stromelysin-1 [3], 678 nM. On Interstitial collagenase [4], this molecule returned an IC50 greater than 10000 nM.

`COCCOC(=O)N1CCC(C(C(=O)O)N(Cc2ccccn2)S(=O)(=O)c2ccc(-c3ccc(OC)cc3)cc2)CC1` (centres undefined): the IC50 at Matrilysin was found to be 3640 nM; in [1], 18.7 nM; in data set [2], 1 nM; on Collagenase 3, 3 nM; against Neutrophil collagenase, 3.2 nM; at Stromelysin-1 [3], 86.1 nM. On Interstitial collagenase [4], this molecule registered an IC50 of 3310 nM.

As to `COCCOC(=O)N1CCC(C(NS(=O)(=O)c2ccc(-c3ccc(OC)cc3)cc2)C(=O)O)CC1` (stereo in doubt; 13g), the IC50 at Matrilysin came out at 4110 nM; in data set [1], 55 nM; in data set [2], 0.8 nM; against Collagenase 3, 3.5 nM; at Neutrophil collagenase, 3.4 nM; on Stromelysin-1 [3], 133 nM. In “physchem”, the solubility came to 8070 µg/mL (≈ 15.9 mM).

On to `COCCOC(=O)N1CCC(C(NS(=O)(=O)c2ccc(-c3ccc(OC)cc3)cc2)C(=O)O)CC1` (stereo in doubt; 14i), for which the IC50 is less than 0.4 nM in [1], 0.4 nM against Collagenase 3, 0.5 nM against Neutrophil collagenase and 13.8 nM against Stromelysin-1 [3].
